Measured values from paper PMC3580954 (Biopolymers, 2013).
Substitutions are numbered along the chain they refer to. Where two headings read alike, the source gives them in different places. Residues, ends and D or L forms follow the SMILES beside them. No end group written: not given here.

B1: PrRP4-20 (peptide)
chain: INPAWYASRGIRPVGRF-NH2
B2: PrRP14-20 (peptide)
chain: IRPVGRF-NH2
B3: PrRP20 (peptide)
chain: {(3H)propionyl}-TPDINPAWYASRGIRPVGRF-NH2
B4: PrRP20 (peptide)
chain: TPDINPAWYASRGIRPVGRF-NH2
B5: PrRP8-20 (peptide)
chain: WYASRGIRPVGRF-NH2

Legend:
[1] = molecular target: T1, wt PrRP receptor (Homo sapiens, UniProt P49683); assay: Radioligand displacement; format: binding
T1 sequence (P49683 1-370): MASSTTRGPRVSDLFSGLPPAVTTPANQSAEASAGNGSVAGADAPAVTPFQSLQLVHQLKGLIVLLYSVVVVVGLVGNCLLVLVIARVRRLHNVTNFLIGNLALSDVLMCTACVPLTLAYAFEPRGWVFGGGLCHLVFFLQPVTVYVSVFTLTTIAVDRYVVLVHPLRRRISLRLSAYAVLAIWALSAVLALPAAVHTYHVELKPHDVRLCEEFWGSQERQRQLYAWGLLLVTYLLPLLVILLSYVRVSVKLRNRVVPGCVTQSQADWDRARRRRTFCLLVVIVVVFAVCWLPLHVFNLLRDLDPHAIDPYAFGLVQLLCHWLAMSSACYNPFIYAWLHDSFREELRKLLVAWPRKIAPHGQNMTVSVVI
Method in brief: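 COS-7 cells (1.5 × 10⁶ seeded) were transiently transfected at 60–70% confluency with 4 µg of EYFP-fused human PrRP receptor DNA. About 24 h later, competition binding was run on intact cells against 1 nM N[propionyl³H]hPrRP20. IC50 came from a one-site competition fit, with triplicates.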

[2] = molecular target: T2, wt hPrRP receptor (Homo sapiens, UniProt P49683); assay: Signal transduction; format: cell-based; conditions: SD
T2 sequence (P49683 1-370): T1 sequence (P49683 1-370)
Method in brief: (§1)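 COS-7 cells were transiently transfected with 0.4 µg plasmid of human PrRP receptor or its site-directed mutant, C-terminally fused to EYFP. One day after transfection and 16 h before stimulation, cells were labelled with 2 µCi/mL [³H]myo-inositol. They were then stimulated with increasing peptide concentrations for 1 h at 37°C in DMEM with 10 mM LiCl, and lysed in 0.1 M NaOH. IP was separated by anion exchange and counted by scintillation. EC50 came from concentration-response curves; runs were in duplicate, repeated ≥2 times.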

[3] = molecular target: T3, Y^2.64A PrRP receptor (Homo sapiens, UniProt P49683, Y120A); assay: IP accumulation assay, Y^2.64A receptor mutant; format: cell-based; conditions: SD
T3 sequence (P49683 1-370 Y120A): T1 sequence (P49683 1-370) with Y120A
Method in brief: as §1

[4] = molecular target: T4, W^2.71A PrRP receptor (Homo sapiens, UniProt P49683, W127A); assay: IP accumulation assay, W^2.71A receptor mutant; format: cell-based; conditions: SD
T4 sequence (P49683 1-370 W127A): T1 sequence (P49683 1-370) with W127A
Method in brief: as §1

[5] = molecular target: T5, PrRP receptor (GPR10) (Homo sapiens, UniProt P49683); assay: radioligand displacement on transfected COS-7 cells
T5 chain: T1 sequence (P49683 1-370)

[6] = molecular target: T5, PrRP receptor (GPR10); assay: radioligand binding on transfected COS-7 cells

Row | Molecule | EC50 [2] | IC50 [5] | further results
1 | CC[C@H](C)[C@H](NC(=O)CNC(=O)[C@H](CCCNC(=N)N)NC(=O)[C@H](CO)NC(=O)[C@H](C)NC(=O)[C@H](Cc1ccc(O)cc1)NC(=O)[C@H](Cc1c[nH]c2ccccc12)NC(=O)[C@H](C)NC(=O)[C@@H]1CCCN1C(=O)[C@H](CC(N)=O)NC(=O)[C@@H](NC(=O)[C@H](CC(=O)O)NC(=O)[C@@H]1CCCN1C(=O)[C@@H](N)[C@@H](C)O)[C@@H](C)CC)C(=O)N[C@@H](C)C(=O)N1CCC[C@H]1C(=O)N[C@H](C(=O)NCC(=O)N[C@@H](CCCNC(=N)N)C(=O)N[C@@H](Cc1ccccc1)C(N)=O)C(C)C [A^15PrRP20] (H-TPDINPAWYASRGIAPVGRF-NH2) | 49 ± 12 nM |  | IC50 ([1]; SD): 882 ± 376 nM
2 | CC[C@H](C)[C@H](NC(=O)CNC(=O)[C@H](CCCNC(=N)N)NC(=O)[C@H](CO)NC(=O)[C@H](C)NC(=O)[C@H](Cc1ccc(O)cc1)NC(=O)[C@H](Cc1c[nH]c2ccccc12)NC(=O)[C@H](C)NC(=O)[C@@H]1CCCN1C(=O)[C@H](CC(N)=O)NC(=O)[C@@H](NC(=O)[C@H](CC(=O)O)NC(=O)[C@@H]1CCCN1C(=O)[C@@H](N)[C@@H](C)O)[C@@H](C)CC)C(=O)N[C@@H](CCCNC(=N)N)C(=O)N1CCC[C@H]1C(=O)N[C@H](C(=O)NCC(=O)N[C@@H](C)C(=O)N[C@@H](Cc1ccccc1)C(N)=O)C(C)C [A^19PrRP20] (H-TPDINPAWYASRGIRPVGAF-NH2) | 1200 ± 231 nM |  | IC50 [1]: > 10000 nM
3 | CC[C@H](C)[C@H](NC(=O)CNC(=O)[C@H](CCCNC(=N)N)NC(=O)[C@H](CO)NC(=O)[C@H](C)NC(=O)[C@H](Cc1ccc(O)cc1)NC(=O)[C@H](Cc1c[nH]c2ccccc12)NC(=O)[C@H](C)NC(=O)[C@@H]1CCCN1C(=O)[C@H](CC(N)=O)NC(=O)[C@@H](NC(=O)[C@H](CC(=O)O)NC(=O)[C@@H]1CCCN1C(=O)[C@@H](N)[C@@H](C)O)[C@@H](C)CC)C(=O)N[C@@H](CCCNC(=N)N)C(=O)N1CCC[C@H]1C(=O)N[C@H](C(=O)NCC(=O)N[C@@H](CCCNC(=N)N)C(=O)N[C@@H](C)C(N)=O)C(C)C [A^20PrRP20] (H-TPDINPAWYASRGIRPVGRA-NH2) | 20 ± 5 nM |  | IC50 ([1]; SD): 870 ± 288 nM
4 | CC[C@H](C)[C@H](N)C(=O)N[C@@H](CC(N)=O)C(=O)N1CCC[C@H]1C(=O)N[C@@H](C)C(=O)N[C@@H](Cc1c[nH]c2ccccc12)C(=O)N[C@@H](Cc1ccc(O)cc1)C(=O)N[C@@H](C)C(=O)N[C@@H](CO)C(=O)N[C@@H](CCCNC(=N)N)C(=O)NCC(=O)N[C@H](C(=O)N[C@@H](CCCNC(=N)N)C(=O)N1CCC[C@H]1C(=O)N[C@H](C(=O)NCC(=O)N[C@@H](CCCNC(=N)N)C(=O)N[C@@H](Cc1ccccc1)C(N)=O)C(C)C)[C@@H](C)CC [PrRP4-20] (H-INPAWYASRGIRPVGRF-NH2) | 1 ± 0.2 nM |  | 
5 | CC[C@H](C)[C@H](NC(=O)CNC(=O)[C@H](CCCNC(=N)N)NC(=O)[C@H](CO)NC(=O)[C@H](C)NC(=O)[C@H](Cc1ccc(O)cc1)NC(=O)[C@@H](N)Cc1c[nH]c2ccccc12)C(=O)N[C@@H](CCCNC(=N)N)C(=O)N1CCC[C@H]1C(=O)N[C@H](C(=O)NCC(=O)N[C@@H](CCCNC(=N)N)C(=O)N[C@@H](Cc1ccccc1)C(N)=O)C(C)C [PrRP8-20] (H-WYASRGIRPVGRF-NH2) | 2.3 ± 0.5 nM |  | EC50 [3]: 434 ± 96 nM; EC50 [4]: 2120 ± 390 nM
6 | CC[C@H](C)[C@H](N)C(=O)N[C@@H](CCCNC(=N)N)C(=O)N1CCC[C@H]1C(=O)N[C@H](C(=O)NCC(=O)N[C@@H](CCCNC(=N)N)C(=O)N[C@@H](Cc1ccccc1)C(N)=O)C(C)C [PrRP14-20] (H-IRPVGRF-NH2) | 14 ± 2 nM |  | 
7 | B1 |  | 1.2 nM | 
8 | B2 |  | 430 nM | 
9 | B3 |  |  | Kd [6]: 0.58 nM
10 | B4 |  | 4.1 nM | 
11 | B5 |  | 7 nM | 
